Screening data (PubChem)
RGS4 act: potentiators or activators of RGS4; HEK293 M3R/inducible RGS4, carbachol calcium flux Fluo4; hits give low values; B-score at 10 µM; hit rate 0.92% among 310,000; AID 463111;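 active = B-score of the integrated calcium signal more than 4 SD below the library mean, with starting fluorescence not abnormally high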;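 also: negative B-score means reduced calcium response which marks RGS4 activation or potentiation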
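Material: M3R-expressing HEK293 line, RGS4 induced by doxycycline | Schedule: Overnight RGS4 induction, 30 min dye load 37 °C, 20 min compound RT | Measured by: Fluo4 fluorescence kinetic imaging of calcium | Read-out: Integrated calcium ratio converted to B score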
MrgX1 antag: antagonists of human MrgX1 receptor; Q96LB2; MRGX1-HEK293 calcium flux, Fluo-4, BAM8-22 antagonism; hits give low values; B-score at 10 µM; hit rate 1.3% among 310,000; AID 588676;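 active = calcium-response B-score plate-corrected more than 3 library SD below zero, starting fluorescence within 5 deviations, no agonist response on first addition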;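 also: peak minus trough fluorescence over baseline after final BAM8-22 challenge near maximal dose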
Target sequence (Q96LB2 whole entry, looked up): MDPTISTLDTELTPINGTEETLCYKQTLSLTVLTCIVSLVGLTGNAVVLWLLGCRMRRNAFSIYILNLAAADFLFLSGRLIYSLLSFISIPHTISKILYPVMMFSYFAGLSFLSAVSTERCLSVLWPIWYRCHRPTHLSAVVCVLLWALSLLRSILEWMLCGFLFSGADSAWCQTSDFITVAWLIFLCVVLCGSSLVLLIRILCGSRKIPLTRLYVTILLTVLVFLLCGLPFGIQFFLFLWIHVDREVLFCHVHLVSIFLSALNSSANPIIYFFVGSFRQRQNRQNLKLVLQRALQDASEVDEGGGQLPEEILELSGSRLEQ
RGS4 block: inhibitors of human RGS4; HEK293 M3R/RGS4 inducible, Fluo-4 calcium flux; hits give high values; triggered by carbachol at its EC20; B-score at 10 µM; hit rate 0.45% among 310,000;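 active = B-score, a plate-corrected calcium signal, over three deviations above library mean, with baseline fluorescence within five deviations of library mean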;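 also: RGS4 expression induced by doxycycline in cells with stable M3 receptor; B-score is computed from the integrated fluorescence ratio over baseline after carbachol; higher B-score means a larger calcium signal and so more RGS4 inhibition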
Target sequence (P49798 whole entry, looked up): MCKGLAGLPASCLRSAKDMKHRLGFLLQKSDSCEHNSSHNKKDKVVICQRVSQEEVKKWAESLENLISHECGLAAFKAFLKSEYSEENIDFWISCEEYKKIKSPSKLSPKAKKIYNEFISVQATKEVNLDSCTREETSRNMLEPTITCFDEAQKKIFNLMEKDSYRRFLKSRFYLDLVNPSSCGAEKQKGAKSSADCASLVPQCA
MrgX1 allo act: allosterically activates human MrgX1 receptor signaling. MrgX1-HEK293, Fluo-4 calcium flux, FDSS; hits give high values. B-score at 10 µM. hit rate 0.63% among 310,000. AID 588675;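 active = plate-corrected calcium response at least 3 library SD above typical, normal starting fluorescence, not activating the receptor alone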;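 also: compound read alongside a low EC10 to EC30 dose of BAM8-22 agonist; peak minus trough fluorescence over baseline measured at the second addition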
MrgX1 ag: activates human MrgX1 receptor signaling | B-score at 10 µM | AID 588627 | hit rate 0.44% among 310,000 | MrgX1-HEK293 cells, Fluo-4 calcium fluorescence, agonist mode; hits give high values | Q96LB2;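 active = calcium response B-score plate-corrected fluorescence ratio at least 3 library SD, with starting fluorescence B-score inside 5 SD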
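System: HEK293 cells stably expressing human MrgX1 receptor; Dosing: test compound in the initial addition of three; Schedule: overnight plating, then 30 min 37 °C plus 30 min room-temperature dye loading; Detection: kinetic calcium dye fluorescence, Fluo-4 NW; Controls: per-plate positive and negative controls for Z′ factor.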
RGS4 activ val: confirmation of RGS4 activators | hit rate 89% among 1,100 | HEK293 M3R/RGS4 inducible, carbachol calcium flux Fluo4 | AID 602282 | inhibition, % at 10 µM | shares compounds with RGS4 act;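 active = inhibition above 3 SD of the buffer control wells, cut at about 41% in these data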;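 also: signal is the integrated peak-minus-minimum Fluo4 fluorescence over baseline ratio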
M3R Ca counter: RGS4 activator counter-screen hit in non-induced cells; shares compounds with RGS4 act; HEK293 M3R non-induced RGS4, Fluo4 calcium flux; after carbachol challenge at its EC90; inhibition, % at 10 µM; hit rate 82% among 1,100; AID 602283;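 active = inhibition exceeding 3 SD of buffer-only control wells, cut at about 26% in these data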;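 also: percent drop in integrated peak-minus-baseline over baseline Fluo4 ratio after carbachol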
RGS4 block valid: RGS4 inhibitor validation; shares compounds with RGS4 block; hit rate 65% among 1,700; calcium response, % at 10 µM; HEK293 M3R/RGS4, carbachol calcium Fluo-4 fluorescence; carbachol added at its EC20; 0 = buffer wells, 100 = carbachol control;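 active = duplicate-averaged calcium response above the buffer-only control mean plus 5 SD of those controls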;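 also: integrated fluorescence ratio F max minus min over baseline F0; higher response in RGS4-induced cells means RGS4 inhibition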
RGS4 uninduced: counter-screen for RGS4 inhibitors: effect in non-induced cells; shares compounds with RGS4 block; HEK293 M3R non-induced, carbachol calcium Fluo-4; submaximal (EC20) carbachol stimulus; buffer wells 0%, carbachol control wells 100%; activity (percent), % at 10 µM; hit rate 20% among 1,900; call rule not given here;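 also: RGS4 induction absent so cells express M3R without RGS4; higher means more calcium signal and flags a non-specific hit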
RGS4 inh ctr2: second RGS4 inhibitor counter-screen in uninduced cells lacking carbachol | hit rate 22% among 1,900 | HEK293 M3R/RGS4 non-induced, Fluo-4 calcium, no carbachol; normalised: buffer wells 0%, carbachol wells 100% | calcium response (agonist-mode artifact), % at 10 µM | shares compounds with RGS4 block | AID 493001;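 active = duplicate-averaged calcium rise in uninduced cells above buffer wells' mean plus 5 SD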
Numbers without * were called inactive; i = inactive; x = no result shown. Only some compounds are listed: those with a hit (about 3.5% of all), similar ones and a draw of the others.

SMILES	RGS4 act	MrgX1 antag	RGS4 block	MrgX1 allo act	MrgX1 ag	RGS4 block valid	RGS4 uninduced	RGS4 inh ctr2	others
COc1cc(/C=C(/C)[N+](=O)[O-])ccc1OCc1ccccc1Cl	i	i	31.3*	i	i	10.5%*	i	38.5%*
C[C@H]1CCCC(=O)CCC/C=C/c2cc(O)cc(O)c2C(=O)O1	i	i	8.18*	i	i	35.0%*	i	i
N#Cc1c(N2CCNCC2)nc(-c2ccco2)c2c1CCCC2	i	i	5.51*	i	i	i	i	i
COc1ccc(CN2C(=O)NC(=O)/C(=C\c3cc(OC)c(OC)c(OC)c3)C2=O)cc1	i	i	i	i	i	x	x	x
O=C1/C(=C\c2ccc([N+](=O)[O-])cc2)N2CCC1CC2	i	i	5.91*	i	i	5.0%*	i	i
C=CCn1c(O)c(C=NCCN2CCOCC2)c(=O)[nH]c1=S	i	i	i	i	i	x	x	x
CC(O)(CS(=O)(=O)c1ccccc1)C(=O)Nc1cccc(C(F)(F)F)c1 (stereo unspecified)	i	i	i	i	i	x	x	x
O=c1[nH]c(=O)n(Cc2ccccc2Cl)c(O)c1C=Nc1ccc(F)cc1	i	i	i	i	i	x	x	x
COc1cc2c(cc1O)C[C@H]1c3c(cc(O)c(OC)c3-2)CCN1C	x	i	x	i	i	x	x	x
COc1ccc(Cn2c(O)c(/C=N/NC(=O)c3ccccc3)c(=O)[nH]c2=O)cc1	i	i	i	i	i	x	i	9.5%*
O=C1NC(=O)N(c2ccccc2)C(=O)/C1=C\C=C\c1ccccc1	i	i	16.1*	i	i	114.5%*	31.0%*	24.5%*
Cc1ccc(CN2C3CCCC2CC(NC(=O)Nc2cccc(F)c2)C3)cc1 (stereo unspecified)	i	i	i	i	i	x	x	x
COc1cccc(N2C(=O)/C(=C/c3ccc(C)o3)C(=O)NC2=S)c1	i	i	10.3*	i	i	93.0%*	33.0%*	19.5%*
O=C1NC(=O)N(Cc2ccc(F)cc2)C(=O)/C1=C\c1ccc([N+](=O)[O-])s1	i	i	6.28*	i	i	20.5%*	i	i
CCC1(OC(=O)c2ccccc2)CC(C)N(C)CC1C (stereo unspecified)	i	i	i	i	i	x	x	x
CC(Cc1ccccc1Sc1ccc(O)cc1)N(C)C (stereo unspecified)	-9.19*	i	i	i	i	x	x	x	RGS4 activ val=95.0*;M3R Ca counter=93.8*
CCCCOc1ccc(CN2CCN(CCO)CC2)cc1	i	i	i	i	i	x	x	x
CCCCCCC(=O)c1c(O)n(-c2ccccc2OC)c(=O)[nH]c1=O	i	i	i	i	i	x	x	x
O=C1NC(=O)N(CCc2ccc(F)cc2)C(=O)/C1=C/c1cccs1	i	i	i	i	i	x	i	i
CC(N)Cc1ccccc1Sc1ccc(O)cc1 (stereo unspecified)	i	i	i	i	i	x	x	x
